Data from ChEMBL document CHEMBL1139725, “Synthesis and SAR of novel hydantoin derivatives as selective androgen receptor modulators” (2006).
The source made the active and inactive calls. No cut-off for these calls is given here.

Assays:
Rattus norvegicus [1] = test: Inhibition of prostate weight in Sprague-Dawley rat at 2 mg/day, po relative to control; type: functional, Prostate gland
Outline: (§1)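 Five-day antagonist assay in immature (about 50 g) castrated male Sprague–Dawley rats. Compound given po in 20% cyclodextrin once daily at 2 mg/day for 5 days, with testosterone propionate co-dosed sc in sesame oil at 0.1 mg/d ([…]). Read-out is % inhibition of testosterone-enhanced tissue weight, with vehicle control set to 100% and testosterone-alone control to 0%; n = 3/group.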

Rattus norvegicus [2] = organism: Rattus norvegicus; test: Stimulation of levator ani muscle weight in Sprague-Dawley rat relative to testosterone; type: functional
Outline: (§2)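 Agonist mode of a five-day modified Hershberger assay in immature (about 50 g) castrated male Sprague–Dawley rats. Activity is % stimulation of tissue weight, with vehicle-treated control set to 0% and testosterone-alone control to 100%.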

Rattus norvegicus [3] = organism: Rattus norvegicus; test: Stimulation of prostate weight in Sprague-Dawley rat at 3 mg/day relative to testosterone; type: functional, Prostate gland; outline: as §2
Rattus norvegicus [4] = test: Inhibition of seminal vesicle weight in Sprague-Dawley rat at 2 mg/day, po relative to control; type: functional; outline: as §1
Rattus norvegicus [5] = organism: Rattus norvegicus; test: Stimulation of prostate weight in Sprague-Dawley rat relative to testosterone; type: functional, organism-based; details: Prostate gland
Outline: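 Immature castrated male Sprague–Dawley rats (about 50 g) were dosed for five days. Prostate weight was expressed as percent stimulation: vehicle-treated controls were set to 0% and testosterone-alone controls to 100%. The testosterone propionate reference was given subcutaneously at the nape of the neck at 5 mg/kg in sesame oil.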

Rattus norvegicus [6] = organism: Rattus norvegicus; test: Stimulation of levator ani muscle weight in Sprague-Dawley rat at 2 mg/day relative to testosterone; type: functional; outline: as §2
Rattus norvegicus [7] = test: Stimulation of prostate weight in Sprague-Dawley rat at 2 mg/day, po relative to testosterone; type: functional, Prostate gland; outline: as §2
Rattus norvegicus [8] = test: Stimulation of prostate weight in Sprague-Dawley rat at 5 mg/kg, sc; type: functional, Prostate gland; details: route subcutaneous
Outline: (§3)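 Testosterone propionate injected sc at the nape of the neck at 5 mg/kg in sesame oil, in immature (about 50 g) castrated male Sprague–Dawley rats in a five-day modified Hershberger assay. Read-out is stimulation of tissue weight.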

Rattus norvegicus [9] = test: Stimulation of levator ani muscle weight Sprague-Dawley rat at 5 mg/kg, sc; type: functional; details: route subcutaneous; outline: as §3

For `C[C@]12CC(C(F)(F)F)=NN1C(=O)N(c1ccc(C#N)c(C(F)(F)F)c1)C2=O`, the Inhibition (Rattus norvegicus [1]) was 21%, the Activity (Rattus norvegicus [2]) was 42% and the Activity (Rattus norvegicus [3]) was 14%.

With `C[C@@]12CCCN1C(=O)N(c1ccc(Cl)c(C(F)(F)F)c1)C2=O` the Inhibition (Rattus norvegicus [4]) was <10%, the Inhibition (Rattus norvegicus [1]) was 32% and the Activity (Rattus norvegicus [2]) was “inactive”. For the same molecule, the Activity (Rattus norvegicus [5]) was “inactive”.

For `CC(O)(CS(=O)(=O)c1ccc(F)cc1)C(=O)Nc1ccc(C#N)c(C(F)(F)F)c1` (stereo unspecified) [BICALUTAMIDE], the Inhibition (Rattus norvegicus [4]) was 80%, the Inhibition (Rattus norvegicus [1]) was 70% and the Activity (Rattus norvegicus [2]) was “inactive”. For the same molecule, the Activity (Rattus norvegicus [5]) was “inactive”.

`C[C@@]12CC(C(F)(F)F)=NN1C(=O)N(c1ccc(C#N)c(C(F)(F)F)c1)C2=O` was tested, and the Inhibition (Rattus norvegicus [1]) was 26%, the Activity (Rattus norvegicus [2]) was 75% and the Activity (Rattus norvegicus [3]) was 11%.

For `C[C@@]12CCCN1C(=S)N(c1ccc(Cl)c(C(F)(F)F)c1)C2=O`, the Inhibition (Rattus norvegicus [4]) was <10%, the Inhibition (Rattus norvegicus [1]) was 19% and the Activity (Rattus norvegicus [2]) was “inactive”. The Activity (Rattus norvegicus [5]) was “inactive”.

With `C[C@@]12CCCN1C(=S)N(c1ccc(C#N)c(C(F)(F)F)c1)C2=O` the Inhibition (Rattus norvegicus [4]) was 95%, the Inhibition (Rattus norvegicus [1]) was 78% and the Activity (Rattus norvegicus [2]) was “inactive”. The Activity (Rattus norvegicus [5]) was “inactive”.

Work on `CC12CNC(=O)N1C(=O)N(c1ccc([N+](=O)[O-])c(C(F)(F)F)c1)C2=O` (stereo unspecified) yielded an Inhibition (Rattus norvegicus [4]) of 15% and an Inhibition (Rattus norvegicus [1]) of 32%.

`CC12CC(C(F)(F)F)=NN1C(=O)N(c1ccc([N+](=O)[O-])c(C(F)(F)F)c1)C2=O` (stereo unspecified) was tested, and the Inhibition (Rattus norvegicus [1]) was 39%, the Activity (Rattus norvegicus [6]) was 73% and the Activity (Rattus norvegicus [7]) was 51%.

For `CC(=O)Nc1ccc(C2=NN3C(=O)N(c4ccc(C#N)c(C(F)(F)F)c4)C(=O)C3(C)C2)cc1` (stereo unspecified), the Inhibition (Rattus norvegicus [1]) was 25%, the Activity (Rattus norvegicus [6]) was 13% and the Activity (Rattus norvegicus [7]) was <10%.

`C[C@@]12CCCN1C(=S)N(c1ccc(Cl)c(Cl)c1)C2=O` was tested, and the Inhibition (Rattus norvegicus [4]) was 27%, the Inhibition (Rattus norvegicus [1]) was 17% and the Activity (Rattus norvegicus [2]) was “inactive”. For the same molecule, the Activity (Rattus norvegicus [5]) was “inactive” and the Activity (Rattus norvegicus [7]; Prostate gland) was “inactive”.

For `CN1CC2(C)C(=O)N(c3ccc(C#N)c(C(F)(F)F)c3)C(=O)N2C1=O` (stereo unspecified), the Inhibition (Rattus norvegicus [4]) was 85% and the Inhibition (Rattus norvegicus [1]) was 87%.

With `CC12CNC(=O)N1C(=O)N(c1ccc(Cl)c(C(F)(F)F)c1)C2=O` (stereo unspecified) the Inhibition (Rattus norvegicus [4]) was 19% and the Inhibition (Rattus norvegicus [1]) was 33%.

`CC12CNC(=O)N1C(=O)N(c1ccc(C#N)c(C(F)(F)F)c1)C2=O` (stereo unspecified) showed an Inhibition (Rattus norvegicus [4]) of 86% and an Inhibition (Rattus norvegicus [1]) of 79%.

With `C[C@@]12CCCN1C(=O)N(c1ccc(C#N)c(C(F)(F)F)c1)C2=O` the Inhibition (Rattus norvegicus [4]) was <10%, the Inhibition (Rattus norvegicus [1]) was 69% and the Activity (Rattus norvegicus [2]) was “inactive”. For the same molecule, the Activity (Rattus norvegicus [5]) was “inactive”.

With `C[C@@]12CC(C(F)(F)F)=NN1[S+]([O-])N(c1ccc(C#N)c(C(F)(F)F)c1)C2=O` (stereo partly specified) the Inhibition (Rattus norvegicus [1]) was 41%, the Activity (Rattus norvegicus [6]) was 117% and the Activity (Rattus norvegicus [7]) was 58%.

With `CC12CC=NN1C(=O)N(c1ccc(C#N)c(C(F)(F)F)c1)C2=O` (stereo unspecified) the Inhibition (Rattus norvegicus [1]) was 26%, the Activity (Rattus norvegicus [6]) was <10% and the Activity (Rattus norvegicus [7]) was <10%.

`CC12COC(=O)N1C(=O)N(c1ccc(C#N)c(C(F)(F)F)c1)C2=O` (stereo unspecified) was tested, and the Inhibition (Rattus norvegicus [4]) was 80% and the Inhibition (Rattus norvegicus [1]) was 75%.

In the case of `CN1CC2(C)C(=O)N(c3ccc(Cl)c(C(F)(F)F)c3)C(=O)N2C1=O` (stereo unspecified), the Inhibition (Rattus norvegicus [4]) is reported as 85% and the Inhibition (Rattus norvegicus [1]) is reported as 77%.

For `CCOC(=O)C1=NN2C(=O)N(c3ccc(C#N)c(C(F)(F)F)c3)C(=O)C2(C)C1` (stereo unspecified), the Inhibition (Rattus norvegicus [1]) was 16%, the Activity (Rattus norvegicus [2]) was <10% and the Activity (Rattus norvegicus [7]) was <10%.

`C[C@@]12CC(C(F)(F)F)=NN1C(=O)C(=O)N(c1ccc(C#N)c(C(F)(F)F)c1)C2=O` was tested, and the Inhibition (Rattus norvegicus [1]) was 27%, the Activity (Rattus norvegicus [6]) was 21% and the Activity (Rattus norvegicus [7]) was 12%.

In the case of `CC12COC(=O)N1C(=O)N(c1ccc([N+](=O)[O-])c(C(F)(F)F)c1)C2=O` (stereo unspecified), the Inhibition (Rattus norvegicus [4]) is reported as 28% and the Inhibition (Rattus norvegicus [1]) is reported as 43%.

For `CCOC(=O)C1=NN2C(=O)N(c3ccc([N+](=O)[O-])c(C(F)(F)F)c3)C(=O)C2(C)C1` (stereo unspecified), the Inhibition (Rattus norvegicus [1]) was 35%, the Activity (Rattus norvegicus [6]) was <10% and the Activity (Rattus norvegicus [7]) was <10%.

`C[C@@]12CCCN1C(=O)N(c1ccc(Cl)c(Cl)c1)C2=O` was tested, and the Inhibition (Rattus norvegicus [4]) was 16%, the Inhibition (Rattus norvegicus [1]) was 11% and the Activity (Rattus norvegicus [2]) was “inactive”. For the same molecule, the Activity (Rattus norvegicus [5]) was “inactive” and the Activity (Rattus norvegicus [7]; Prostate gland) was “inactive”.

Molecule `CCC(=O)O[C@H]1CC[C@H]2[C@@H]3CCC4=CC(=O)CC[C@]4(C)[C@H]3CC[C@]12C` [TESTOSTERONE PROPIONATE] has an Activity (Rattus norvegicus [8]) of 100% and an Activity (Rattus norvegicus [9]) of 100%.

`CCOC(=O)C1=NN2C(=O)C(=O)N(c3ccc(C#N)c(C(F)(F)F)c3)C(=O)C2(C)C1` (stereo unspecified) was tested, and the Inhibition (Rattus norvegicus [1]) was 15%, the Activity (Rattus norvegicus [6]) was <10% and the Activity (Rattus norvegicus [7]) was <10%.

In the case of `CC12COC(=O)N1C(=O)N(c1ccc(Cl)c(C(F)(F)F)c1)C2=O` (stereo unspecified), the Inhibition (Rattus norvegicus [4]) is reported as 51% and the Inhibition (Rattus norvegicus [1]) is reported as 55%.

With `C[C@@]12CC(C(F)(F)F)=NN1S(=O)(=O)N(c1ccc(C#N)c(C(F)(F)F)c1)C2=O` the Inhibition (Rattus norvegicus [1]) was 28%, the Activity (Rattus norvegicus [6]) was 66% and the Activity (Rattus norvegicus [7]) was 41%.
